As usually defined, the IC50 is the midpoint of a concentration-inhibition curve. For orientation: Ki means the equilibrium dissociation constant of an inhibitor or competing ligand from its target. In general, pKa refers to the pH at which an ionisable group is half protonated.

For data set [1], the target named is T1, organic cation transporter 2 (Homo sapiens, UniProt O15244).
T1 sequence (O15244 1-555): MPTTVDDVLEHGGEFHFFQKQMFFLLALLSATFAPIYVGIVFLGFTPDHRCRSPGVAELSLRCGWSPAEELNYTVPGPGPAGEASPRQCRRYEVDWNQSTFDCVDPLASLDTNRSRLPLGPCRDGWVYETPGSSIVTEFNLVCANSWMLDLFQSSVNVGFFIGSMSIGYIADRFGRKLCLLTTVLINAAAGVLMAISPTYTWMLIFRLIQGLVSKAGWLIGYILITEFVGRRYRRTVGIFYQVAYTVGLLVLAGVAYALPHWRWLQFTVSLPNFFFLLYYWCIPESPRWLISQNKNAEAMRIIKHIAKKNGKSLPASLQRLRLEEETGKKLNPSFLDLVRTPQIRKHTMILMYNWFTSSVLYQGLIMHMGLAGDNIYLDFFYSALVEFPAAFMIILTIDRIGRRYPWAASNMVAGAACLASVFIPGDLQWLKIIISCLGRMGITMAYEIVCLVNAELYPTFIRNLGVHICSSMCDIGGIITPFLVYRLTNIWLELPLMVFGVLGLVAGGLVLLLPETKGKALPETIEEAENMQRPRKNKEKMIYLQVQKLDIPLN
The data set can be described thus: Inhibitory potency towards OCT2. The class given is in vitro ADME.

The target of the next data set is T2, OAT3 (Homo sapiens, UniProt Q8TCC7).
T2 sequence (Q8TCC7 1-542): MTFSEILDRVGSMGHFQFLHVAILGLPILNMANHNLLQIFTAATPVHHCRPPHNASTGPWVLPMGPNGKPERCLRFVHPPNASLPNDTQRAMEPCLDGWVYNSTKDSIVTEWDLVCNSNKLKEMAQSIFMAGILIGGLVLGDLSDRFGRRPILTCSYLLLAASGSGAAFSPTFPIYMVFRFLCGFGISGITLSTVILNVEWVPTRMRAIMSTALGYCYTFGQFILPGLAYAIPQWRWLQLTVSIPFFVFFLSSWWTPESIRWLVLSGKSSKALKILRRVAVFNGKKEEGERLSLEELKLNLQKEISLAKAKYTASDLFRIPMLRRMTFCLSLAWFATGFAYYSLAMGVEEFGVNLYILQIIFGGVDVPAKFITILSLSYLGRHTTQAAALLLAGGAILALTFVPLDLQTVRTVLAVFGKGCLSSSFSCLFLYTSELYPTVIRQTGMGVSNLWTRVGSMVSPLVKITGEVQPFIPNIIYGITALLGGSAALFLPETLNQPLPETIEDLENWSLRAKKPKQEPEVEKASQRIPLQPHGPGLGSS
Put plainly: Inhibitory potency towards OAT3. The data set is classed as in vitro ADME.

Another data set deals with T3, UGT1A9 (Homo sapiens, UniProt O60656).
T3 sequence (O60656 26-530): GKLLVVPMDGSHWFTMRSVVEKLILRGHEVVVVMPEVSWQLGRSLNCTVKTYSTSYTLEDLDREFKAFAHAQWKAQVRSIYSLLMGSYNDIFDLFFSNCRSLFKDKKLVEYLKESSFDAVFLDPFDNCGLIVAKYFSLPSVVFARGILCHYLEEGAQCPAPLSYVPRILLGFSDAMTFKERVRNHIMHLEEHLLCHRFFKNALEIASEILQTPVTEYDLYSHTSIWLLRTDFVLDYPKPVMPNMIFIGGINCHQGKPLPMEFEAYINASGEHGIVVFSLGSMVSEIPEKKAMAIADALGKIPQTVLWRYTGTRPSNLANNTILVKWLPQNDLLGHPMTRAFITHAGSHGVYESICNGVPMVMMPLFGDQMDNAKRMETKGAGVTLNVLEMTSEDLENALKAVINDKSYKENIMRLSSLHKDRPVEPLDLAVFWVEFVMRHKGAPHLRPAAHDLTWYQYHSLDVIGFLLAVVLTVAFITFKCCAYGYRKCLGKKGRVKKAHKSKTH
The data set can be described thus: Inhibitory potency towards UGT isoforms: UGT1A9. The class given is in vitro ADME.

The target of the next data set is T4, OATP1B3 (Homo sapiens, UniProt Q9NPD5).
T4 sequence (Q9NPD5 1-702): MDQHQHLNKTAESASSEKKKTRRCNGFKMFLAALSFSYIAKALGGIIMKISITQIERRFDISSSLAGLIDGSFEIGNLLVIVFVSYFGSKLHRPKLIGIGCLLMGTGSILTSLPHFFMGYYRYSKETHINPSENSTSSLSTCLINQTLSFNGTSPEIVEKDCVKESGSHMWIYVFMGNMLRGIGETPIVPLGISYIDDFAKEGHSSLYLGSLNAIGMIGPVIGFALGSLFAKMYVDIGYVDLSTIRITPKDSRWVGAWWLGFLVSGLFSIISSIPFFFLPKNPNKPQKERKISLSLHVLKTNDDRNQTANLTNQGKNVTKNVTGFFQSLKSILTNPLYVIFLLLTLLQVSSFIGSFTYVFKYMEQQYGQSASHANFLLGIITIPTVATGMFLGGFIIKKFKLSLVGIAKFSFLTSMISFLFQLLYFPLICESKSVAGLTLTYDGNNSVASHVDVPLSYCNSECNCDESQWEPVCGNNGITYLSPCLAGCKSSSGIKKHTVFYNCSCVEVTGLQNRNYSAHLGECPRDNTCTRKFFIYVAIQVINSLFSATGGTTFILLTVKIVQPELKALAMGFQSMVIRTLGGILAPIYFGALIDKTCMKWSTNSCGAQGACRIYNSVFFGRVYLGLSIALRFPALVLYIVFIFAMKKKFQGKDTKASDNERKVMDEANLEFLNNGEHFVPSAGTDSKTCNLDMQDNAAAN
Put plainly: Substrate properties towards OATP1B3. The class given is in vitro ADME.

A further data set is described as follows: Human mass balance study. The class given is in vivo. The settings on record: 14C-labeled vericiguat 5 mg oral. An outline of the steps: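 Open-label, non-randomized, non-placebo-controlled study in six healthy male volunteers. Single oral solution of 5 mg [14C]-labelled test compound given fasting. Urine and feces collected up to 336 h and total radioactivity measured as % of dose, summarized descriptively as mean (range). Plasma components expressed as share of total radioactivity AUC.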

For data set [2] the following is noted: multiple oral doses vericiguat 2.5 mg 2 h prior to sacubitril/valsartan; cited from earlier work.
Data set [3] is described as follows: Phase I DDI study with sacubitril/valsartan. The class given is in vivo, human. To be noted: administered with sacubitril/valsartan.
A short description of data set [4]: pKa and pH-dependent solubility. The data set is classed as physicochemical.
The target of another data set is P-glycoprotein (Homo sapiens, UniProt P08183). Put plainly: Substrate properties towards P-gp. The data set is classed as in vitro ADME.
Sequence of P-glycoprotein (P08183 whole entry, canonical isoform): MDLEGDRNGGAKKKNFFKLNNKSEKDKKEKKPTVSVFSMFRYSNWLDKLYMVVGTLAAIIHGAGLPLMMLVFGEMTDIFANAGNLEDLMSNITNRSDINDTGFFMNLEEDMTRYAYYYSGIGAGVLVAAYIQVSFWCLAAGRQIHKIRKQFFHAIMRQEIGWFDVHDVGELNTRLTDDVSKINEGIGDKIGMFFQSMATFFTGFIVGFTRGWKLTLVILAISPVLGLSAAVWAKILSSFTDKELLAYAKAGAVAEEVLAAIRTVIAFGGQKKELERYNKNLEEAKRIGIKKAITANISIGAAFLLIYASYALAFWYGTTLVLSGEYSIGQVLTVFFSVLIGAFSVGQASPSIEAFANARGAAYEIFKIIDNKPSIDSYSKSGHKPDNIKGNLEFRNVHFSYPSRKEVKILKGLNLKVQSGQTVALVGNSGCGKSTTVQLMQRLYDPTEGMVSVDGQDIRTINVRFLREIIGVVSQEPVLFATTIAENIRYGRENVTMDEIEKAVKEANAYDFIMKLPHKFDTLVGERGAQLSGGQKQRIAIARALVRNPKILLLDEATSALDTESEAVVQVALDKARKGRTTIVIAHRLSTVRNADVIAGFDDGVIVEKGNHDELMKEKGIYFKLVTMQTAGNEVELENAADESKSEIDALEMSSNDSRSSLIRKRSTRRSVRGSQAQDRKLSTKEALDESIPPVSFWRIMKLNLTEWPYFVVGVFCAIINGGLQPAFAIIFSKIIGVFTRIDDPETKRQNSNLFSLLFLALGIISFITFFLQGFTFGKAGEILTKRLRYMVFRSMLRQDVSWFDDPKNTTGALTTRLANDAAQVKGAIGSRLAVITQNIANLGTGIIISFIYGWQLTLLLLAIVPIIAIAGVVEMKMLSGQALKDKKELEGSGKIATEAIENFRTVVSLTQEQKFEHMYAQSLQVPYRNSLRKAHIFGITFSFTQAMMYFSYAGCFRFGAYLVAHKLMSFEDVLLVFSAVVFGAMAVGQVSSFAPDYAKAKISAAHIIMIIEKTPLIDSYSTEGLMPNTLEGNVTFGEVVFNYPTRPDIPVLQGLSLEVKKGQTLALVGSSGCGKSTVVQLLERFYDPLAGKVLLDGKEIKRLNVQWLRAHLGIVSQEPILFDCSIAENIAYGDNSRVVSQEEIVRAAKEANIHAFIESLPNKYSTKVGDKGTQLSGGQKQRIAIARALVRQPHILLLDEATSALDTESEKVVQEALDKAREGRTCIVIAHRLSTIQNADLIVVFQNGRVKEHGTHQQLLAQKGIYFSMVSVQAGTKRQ
Data set [5] deals with major cytochrome P450 (CYP) isoforms. To be noted: human liver microsomes; cited from earlier work.
Setting [6] is: % of dose, listed as vericiguat.

Structures are written as SMILES. Marks after values point to notes of the source that are not given here.

In data set [1], `COC(=O)Nc1c(N)nc(-c2nn(Cc3ccccc3F)c3ncc(F)cc23)nc1N` [Vericiguat] came in with an IC50 above 5 µM. This compound showed an IC50 on OAT3 above 5 µM. At UGT1A9, this compound gave an IC50 of 10.6 µM and a Ki of 6.6 µM. In addition, the “Substrate of OATP1B3” value at OATP1B3 is “not a substrate”. For the same compound, the “Share of total radioactivity AUC in human plasma” value in the data set “Human mass balance study” was found to be 27%. Also, in the data set “Human mass balance study” (% of dose), the “Excretion in feces (range)” value is 42.6 (38.3–46.5) %, the “Excretion in urine (range)” value is listed as 9.0 (6.1–16.1) % and the “Total excretion of analyte (urine plus feces) (range)” value is given as 51.6 (46.0–62.6) %. In the data set “Human mass balance study” (setting [6]), the “Excretion in feces (range)” value was found to be 43% and the “Excretion in urine (range)” value is 9.0%. In “Human mass balance study” (% of dose, mean (range)), the “Radioactivity excreted via feces” value is recorded as 45.2 (40.1–49.9) % and the “Radioactivity excreted via urine” value is 53.1^b (49.9–56.1) %. In [2], the “Effect on seated blood pressure” value is recorded as “no additional effect”. Also, in data set [3], the “Decrease in AUC0–24 of vericiguat” value is “about 7%” and the “Decrease in Cmax of vericiguat” value is around 9%. In data set [4], the “pH dependence of solubility” value was “lower in neutral conditions compared with acidic conditions” and the pKa is 4.7. For the same compound, the “Substrate of P-glycoprotein” value on P-glycoprotein is listed as “substrate”. In [5], the “Inhibitory effects on major cytochrome P450 (CYP) isoforms” value is listed as “no inhibitory effects”.
